Assay results as given in ChEMBL document CHEMBL3112425, “Design, synthesis, and structure-activity relationship studies of a potent PACE4 inhibitor” (J Med Chem, 2014).
pIC50, pKi: −log10 of the molar value. Peptide text beside a SMILES is read from it. * marks the point of attachment. X1 = N=C(N)NC/C=C/CN*

Assays:
[1] = target: T1, Neuroendocrine convertase 2 (Homo sapiens, UniProt P16519); experiment: Inhibition of human PC2 expressed in drosophila schneider 2 cells using pyroGlu-Arg-Thr-Lys-Arg-AMC as substrate after 1 hr
T1 sequence (P16519 whole entry): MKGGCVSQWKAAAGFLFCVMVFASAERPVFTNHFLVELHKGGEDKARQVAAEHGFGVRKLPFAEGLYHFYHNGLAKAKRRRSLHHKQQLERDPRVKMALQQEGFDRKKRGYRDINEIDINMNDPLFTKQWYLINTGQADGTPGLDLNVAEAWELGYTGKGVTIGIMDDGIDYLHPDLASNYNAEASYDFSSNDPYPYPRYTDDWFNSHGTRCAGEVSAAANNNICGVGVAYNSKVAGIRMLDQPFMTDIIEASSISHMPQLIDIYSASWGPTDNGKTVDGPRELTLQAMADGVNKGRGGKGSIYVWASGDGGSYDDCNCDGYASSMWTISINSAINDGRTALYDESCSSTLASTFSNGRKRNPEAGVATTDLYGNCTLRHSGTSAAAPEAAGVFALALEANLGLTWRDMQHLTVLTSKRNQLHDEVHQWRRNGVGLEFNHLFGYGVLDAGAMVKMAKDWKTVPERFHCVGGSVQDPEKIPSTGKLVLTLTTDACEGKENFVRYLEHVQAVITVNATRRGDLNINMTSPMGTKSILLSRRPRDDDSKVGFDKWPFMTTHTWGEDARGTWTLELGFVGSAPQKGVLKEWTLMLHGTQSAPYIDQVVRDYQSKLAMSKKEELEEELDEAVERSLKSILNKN
Procedure, shortened: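 Human enzymes were expressed in Drosophila S2 cells and purified. Fluorogenic pyroGlu-RTKR-AMC was used at fixed concentration with varied inhibitor, 37 °C over 1 h. Buffers: furin, 100 mM Hepes pH 7.5, 1 mM CaCl2, 1 mM β-mercaptoethanol, 1.8 mg/mL BSA; PACE4 and PC7, 20 mM Bis-Tris pH 6.5, 1 mM CaCl2, 1.8 mg/mL BSA; PC2, same buffer at pH 5.7. Ki from IC50 (Cheng–Prusoff), or apparent Ki (Morrison) for tight binders. Triplicate, mean ± SD.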

[2] = system: DU-145; experiment: Cellular uptake in human DU145 cells after 1 hr by propidium iodide staining-based FACS analysis; type: ADME, cell-based; conditions: du-145, 1 h
Procedure, shortened: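 FITC-βAla-labelled peptides at 10 μM were given to DU145 cells for 1 h in serum-free RPMI. Cells were collected, then washed twice with 0.05% trypsin (5 min, 37 °C) to strip membrane-bound peptide. Propidium iodide (10 μg/mL, 2 min) excluded damaged cells. FACS read 10 000 events/sample as geometric mean fluorescence, against untreated-cell autofluorescence.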

[3] = system: DU-145; experiment: Cytotoxicity against human DU145 cells after 72 hrs by MTT assay; type: functional, cell-based; conditions: DU-145, 72 h
Procedure, shortened: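 Prostate cancer cells were kept in RPMI 1640 at 37 °C, 5% CO2, with 5% FBS for DU145 and 10% FBS for LNCaP and PC3. After 24 h, medium was changed and peptides added at various concentrations, up to 350 μM. Viability was read by MTT after 72 h treatment. IC50 from dose–response curves, triplicate, mean ± SEM.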

SMILES: CC(=O)N[C@@H](CC(C)C)C(=O)N[C@@H](CC(C)C)C(=O)N[C@@H](CC(C)C)C(=O)N[C@@H](CC(C)C)C(=O)N[C@@H](CCCNC(=N)N)C(=O)N[C@H](C(=O)N[C@@H](CCCCN)C(=O)NC/C=C/CNC(=N)N)C(C)C (Ac-LLLLRVK-X1)
- pKi [1]: 8.77
- Drug uptake [2]: Active
- pIC50 [3]: 4.05
